Measurements from ChEMBL document CHEMBL5579848, “Isothiocyanate-Corticosteroid Conjugates against asthma: Unity makes strength” (Eur J Med Chem, 2024).
≈ marks a conversion by molar mass, not a printed value. Calls of active or inactive are those of the source. No cut-off for these calls is given here.

Key:
[1] = Solubility of compound in PBS at pH 7.4 at 5 mg incubated at 25 degreeC for 6 hrs by UHPLC analysis; format: physicochemical
Method in brief: (§1)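 Solid compound (5 mg) was shaken in 1 mL water, PBS (pH 7.4, 50 mM) or pepsin-free SGF (pH 1.2) for 6 h at 25 °C. Suspensions were filtered (0.45 μm) and the filtrate quantified by UHPLC, reported in mg/L; triplicate, mean values.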

[2] = Half life in PBS at pH 7.4 at 100 uM incubated at 37 degreeC up to 24 hrs by UPHLC analysis; format: ADME
Method in brief: (§2)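 A 10 mM DMSO stock was diluted to 100 μM in PBS (pH 7.4, 50 mM) or pepsin-free SGF (pH 1.2) and held at 37 ± 0.5 °C for 24 h. Timed aliquots were quantified by reverse-phase UHPLC-DAD against calibration curves (1.56–100 ppm), tracking the parent compound plus aminoacetate and corticosteroid metabolites. Pseudo-first-order t1/2 was calculated; n = 3.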

[3] = Induction of H2S release in PBS at pH 7.4 at 100 uM measured after 30 mins by free radical analyzer; format: physicochemical; conditions: buffer, pH 7.4, 0.5 h
Method in brief: (§3)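 An H2S-selective mini-electrode was equilibrated in PBS pH 7.4, and compound was added to 100 μM final (1 % DMSO). Amperometric current was recorded for 30 min, with or without L-cysteine 4 mM added 10 min before. Current was converted to H2S using NaHS calibration (1–10 µM, pH 4.0); mean ± SEM.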

[4] = Induction of H2S release in PBS at pH 7.4 at 100 uM pretreated with L-Cys for 10 mins followed by compound addition and measured after 30 mins by free radical analyzer; format: physicochemical; conditions: buffer, pH 7.4, 0.5 h; method in brief: as §3
[5] = system: RBL-2H3; assay: Cytotoxicity against rat RBL-2H3 cells assessed as reduction cell viability at 100 uM after 24 hrs by WST assay; format: toxicity, cell-based; conditions: rbl-2h3, 24 h
Method in brief: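 RBL-2H3 cells were grown in MEM with 10 % FBS, 10^4 cells/well, and attached for 24 h. They were then exposed 24 h to 100 μM compound (final) or 0.1 % DMSO. WST-1 (1:10) was added for 60 min at 37 °C and absorbance read at 450 nm. Viability is expressed as % of vehicle; mean ± SEM.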

[6] = Solubility of compound in simulated gastric fluid at pH 1.2 in absence of pepsin at 5 mg incubated at 25 degreeC for 6 hrs by UHPLC analysis; format: ADME; conditions: simulated gastric fluid without pepsin; method in brief: as §1
[7] = target: T1, Albumin (Bos taurus, UniProt P02769); assay: Half life in 3% bovine serum albumin at 200 uM incubated up to 4 hrs by UHPLC analysis; format: ADME; conditions: cattle, 3% bovine serum albumin solution
T1 sequence (P02769 whole entry): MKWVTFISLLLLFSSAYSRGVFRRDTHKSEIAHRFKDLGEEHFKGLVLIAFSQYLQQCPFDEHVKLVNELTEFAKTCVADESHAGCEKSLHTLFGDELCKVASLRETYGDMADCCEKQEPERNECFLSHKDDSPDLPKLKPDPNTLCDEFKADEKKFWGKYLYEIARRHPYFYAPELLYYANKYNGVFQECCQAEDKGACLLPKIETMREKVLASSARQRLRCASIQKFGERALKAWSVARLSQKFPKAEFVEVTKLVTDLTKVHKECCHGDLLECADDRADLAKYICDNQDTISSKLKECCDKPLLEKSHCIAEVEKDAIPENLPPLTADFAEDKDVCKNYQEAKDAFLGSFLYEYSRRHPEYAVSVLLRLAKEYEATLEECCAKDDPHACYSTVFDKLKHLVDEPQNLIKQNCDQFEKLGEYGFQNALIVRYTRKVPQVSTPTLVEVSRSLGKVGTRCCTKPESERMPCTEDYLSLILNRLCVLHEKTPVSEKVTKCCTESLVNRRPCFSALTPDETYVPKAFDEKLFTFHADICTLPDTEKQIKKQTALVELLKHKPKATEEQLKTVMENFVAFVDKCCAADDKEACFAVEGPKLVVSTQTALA
Method in brief: (§4)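 A 10 mM DMSO stock was diluted to 200 μM in 3 % BSA in PBS and incubated at 37 ± 0.5 °C for up to 4 h. Timed samples were deproteinized with an equal volume of acetonitrile/0.1 % TFA, centrifuged, filtered and quantified by UHPLC. Results are given as pseudo-first-order t1/2 or % parent remaining at 10 min; n ≥ 3.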

[8] = Solubility of compound in water at 5 mg incubated at 25 degreeC for 6 hrs by UHPLC analysis; format: physicochemical; method in brief: as §1
[9] = Half life in simulated gastric fluid at pH 1.2 in absence of pepsin at 100 uM incubated at 37 degreeC up to 24 hrs by UPHLC analysis; format: ADME; conditions: simulated gastric fluid without pepsin; method in brief: as §2
[10] = system: Mus musculus; assay: Anti-asthmatic activity in OVA-induced female BALB/c mouse model assessed as reduction in pulmonary IL-13 level at 3.512 x 10^-6M, ip for 30 min before every ovalbumin challenge on day 0 and 7 and measured after 21 days by ELISA; format: functional, organism-based; conditions: dose 3.512 10^-6M, time 21.0 day
Method in brief: (§5)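 Female BALB/c mice (20 g, 8 weeks) sensitized s.c. with 100 μg ovalbumin adsorbed to 13.3 mg aluminum hydroxide gel (0.4 ml) on days 0 and 7; saline controls. Test agent (1–2 mg/kg, or equimolar 3,51 × 10^-6 mol) or vehicle given ip 30 min before each OVA dose. Killed day 21 by enflurane overdose; lungs, bronchi, blood collected.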

[11] = system: RBL-2H3; assay: Inhibition of mast cell degranulation in DNP-HSA antigen sensitized rat RBL-2H3 cells assessed as reduction in beta-hexoaminosidase release at 100 uM preincubated for 5 mins followed by DNP addition and measured after 1 hr by multiplate reader; format: functional, cell-based; conditions: time 65.0 min
Method in brief: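 RBL-2H3 cells (72×10^3/well) were sensitized overnight with anti-DNP IgE 0.50 µg/ml, then moved to phenol-free DMEM with 1 mg/ml BSA. Cells were preincubated 5 min at 37 °C with 0.1 % DMSO, cromolyn 1 mM or compound 100 μM, then challenged with DNP-HSA 10 ng/ml. After 1 h, supernatant was incubated 1 h with 1.4 mM p-nitrophenyl-N-acetyl-β-D-glucosaminide (citrate pH 4.2), stopped with Trizma pH 9.4, and read at 405 nm.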

[12] = system: Mus musculus; assay: Anti-asthmatic activity in OVA-induced female BALB/c mouse model assessed as reduction in IgE level in plasma at 3.512 x 10^-6M, ip for 30 min before every ovalbumin challenge on day 0 and 7 and measured after 21 days by ELISA; format: functional, organism-based; conditions: dose 3.512 10^-6M, time 21.0 day; method in brief: as §5
[13] = system: Mus musculus; assay: Anti-asthmatic activity in OVA-induced female BALB/c mouse model assessed as inhibition of bronchial hyperreactivity at 3.512 x 10^-6M, ip for 30 min before every ovalbumin challenge on day 0 and 7 and measured after 21 days by isometric force transducer analysis; format: functional, organism-based; conditions: dose 3.512 10^-6M, time 21.0 day; method in brief: as §5
[14] = system: Mus musculus; assay: Anti-asthmatic activity in OVA-induced female BALB/c mouse model assessed as reduction in lung damage at 3.512 x 10^-6M, ip for 30 min before every ovalbumin challenge on day 0 and 7 and measured after 21 days by H and E staining based microscopic analysis; format: functional, organism-based; conditions: dose 3.512 10^-6M, time 21.0 day; method in brief: as §5
[15] = target: T1, Albumin; assay: Stability in 3% bovine serum albumin assessed as parent compound remaining at 200 uM incubated at 37 degreeC for 10 mins by UHPLC analysis; format: ADME; conditions: cattle, 3% bovine serum albumin solution, read-out: Stability; method in brief: as §4

In the case of `CCCCC(=O)O[C@]1(C(=O)COC(=O)CN=C=S)[C@@H](C)C[C@H]2[C@@H]3CCC4=CC(=O)C=C[C@]4(C)[C@@]3(F)[C@@H](O)C[C@@]21C`, the solubility at 6 h [1] is reported as 0.12 µg/mL (≈ 0.208 µM), the half-life at 100 µM [2] is reported as > 1440 min and the Activity [3] is reported as “Active”. For the same compound, the Activity [4] was “Active”, the Activity [5] was “Toxic” and the solubility at 6 h [6] was 0.16 µg/mL (≈ 0.278 µM). For the same compound, the half-life at 200 µM [7] was 60 min, the solubility at 6 h [8] was < 0.1 µg/mL and the half-life at 100 µM [9] was > 1440 min.
With `[Na+].[SH-]` [SODIUM HYDROSULFIDE] the Activity [3] was “<= 20 uM” and the Activity [4] was “<= 20 uM”.
For `C[C@]12C=CC(=O)C=C1CC[C@@H]1[C@@H]2[C@@H](O)C[C@@]2(C)[C@H]1C[C@H]1O[C@@H](C3CCCCC3)O[C@]12C(=O)COC(=O)CN`, the Activity [10] was “inactive”, the inhibition [11] was “Active” and the Activity [12] was “Active”. The Activity [13] was “inactive” and the Activity [14] was “inactive”.
With `C[C@]12C=CC(=O)C=C1CC[C@@H]1[C@@H]2C(=O)C[C@@]2(C)[C@H]1CC[C@]2(O)C(=O)COC(=O)CN` the inhibition [11] was “Active”.
In the case of `C[C@]12C=CC(=O)C=C1CC[C@@H]1[C@@H]2C(=O)C[C@@]2(C)[C@H]1CC[C@]2(O)C(=O)COC(=O)CN=C=S`, the remaining at 10 min, 200 µM [15] is reported as 19%, the solubility at 6 h [1] is reported as 15.9 µg/mL (≈ 34.8 µM) and the inhibition [11] is reported as “Active”. For the same compound, the half-life at 100 µM [2] was 12 min, the Activity [3] was ~ 2 uM and the Activity [4] was ~ 2 uM. For the same compound, the Activity [5] was “Non-Toxic”, the solubility at 6 h [6] was 16.1 µg/mL (≈ 35.2 µM) and the solubility at 6 h [8] was 5.26 µg/mL (≈ 11.5 µM). It also gave a half-life at 100 µM [9] of 1080 min.
